High-throughput results deposited in PubChem by several laboratories.
DNA FID counter: displaces DNA intercalator in HCV helicase counter-screen; 290,000 compounds, 0.17% hits; inhibition, % at 7.9 µM; DNA fluorescent intercalator displacement, fluorescence; in the data active = inhibition above about 37%;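 note: 0% = vehicle and 100% = reference compound; higher means more ethidium bromide displaced from hairpin DNA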
ZTA counter: counter-screen for EBNA-1 inhibitors: inhibitors of Epstein-Barr virus ZTA | P03206 | ZTA-DNA binding, fluorescence polarization | inhibition, % at 11 µM | 320,000 compounds, 0.15% hits | AID 2234; in the data active = inhibition above about 33%
Target sequence (P03206 whole entry, looked up): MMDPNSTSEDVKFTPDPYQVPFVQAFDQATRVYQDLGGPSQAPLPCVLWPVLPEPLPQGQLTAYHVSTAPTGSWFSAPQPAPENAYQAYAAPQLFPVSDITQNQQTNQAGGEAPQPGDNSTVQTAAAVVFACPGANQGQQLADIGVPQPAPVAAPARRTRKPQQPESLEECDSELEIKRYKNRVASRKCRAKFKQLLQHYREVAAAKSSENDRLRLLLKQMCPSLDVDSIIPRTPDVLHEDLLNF
FGF22 binding-1: shifts melting point of recombinant human FGF22; recombinant FGF22 thermal shift, SYPRO orange fluorescence; percent of sucrose octasulfate shift, DMSO zero; activity (Tm shift, normalised), % at 9.99 µM; 340,000 compounds, 1.5% hits; AID 651658;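 active = mean Tm shift, scaled 0 neutral to 100 positive control, at about 1.3% or above, every replicate too, limit read from the data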
Target sequence (Q9HCT0 whole entry, looked up): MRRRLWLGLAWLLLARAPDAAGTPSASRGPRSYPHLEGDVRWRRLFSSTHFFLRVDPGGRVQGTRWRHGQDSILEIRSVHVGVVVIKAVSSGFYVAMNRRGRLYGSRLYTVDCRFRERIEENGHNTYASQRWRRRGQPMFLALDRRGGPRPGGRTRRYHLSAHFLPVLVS
NR3A LBD binder: NR3A (human) ligand-binding domain modulation. 340,000 compounds, 2.5% hits. Tm shift relative to glycine control, % at 25 µM. NR3A LBD differential scanning fluorimetry, Tm shift; 0% = protein alone, 100% = glycine-bound protein;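 active = melting temperature shift of at least 10% of the positive control shift, at one fixed dose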
EBNA-1 inh: blocks EBNA-1 binding to DNA | 300,000 compounds, 0.34% hits | inhibition, % at 14.8 µM | EBNA-1 DNA binding, fluorescence polarization; in the data active = inhibition above about 28%
NS3 helicase inh: blocks Hepatitis C virus NS3 helicase unwinding | NS3 helicase DNA unwinding, Cy5 molecular beacon fluorescence | inhibition, % at 10.9 µM | 290,000 compounds, 0.56% hits;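 active = inhibition above the mean of all tested compounds plus 3 SD, set per campaign, cut at about 35% in these data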;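 note: 0% = DMSO wells and 100% = thioflavine S control wells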
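assay system = NS3 helicase fragment of HCV | buffer or medium = MOPS pH 6.5, MgCl2, DTT, Tween20, BSA | timing = 60 min unwinding reaction at 25 °C after ATP addition | signal = Cy5 beacon fluorescence read at start and 1 h | read-out basis = % inhibition of unwinding | control set = low DMSO, high thioflavine S at 110 µM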
FGF22 binding-2: binders of human FGF22 by thermal shift. shares compounds with FGF22 binding-1. recombinant FGF22 thermal shift, SYPRO orange fluorescence. thermal shift activity, °C (ΔTm) at 38 µM. 1,000 compounds, 2% hits. AID 720646;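 active = fitted rise in melting shift crosses a set limit at or below the top valid dose tested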
SYPRO no-protein: compound-only SYPRO artifact for FGF22 binders. AC50, µM (highest dose often 38 µM). shares compounds with FGF22 binding-1. compound-only SYPRO orange thermal shift counter-screen, no protein. 1,000 compounds, 2% hits;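 active = rising signal whose fitted curve reaches the 0.54 level within the top valid dose, showing a melting point, actives reach about 13 µM in these data; inactive = the rest, including activity in the opposite direction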; note: value is where the raw curve crosses a fixed level and not half-maximal
An asterisk follows results filed as active; i = inactive; x = no result given; [ ] = dose if it differs, or a comment. Only some compounds are listed: those with a hit (about 3.6% of all), similar ones and a draw of the others.

SMILES	DNA FID counter	ZTA counter	FGF22 binding-1	NR3A LBD binder	EBNA-1 inh	NS3 helicase inh	FGF22 binding-2	SYPRO no-protein
CCc1ccc(-n2c(=S)sc3c(=O)n(-c4ccccc4)c(SCC(=O)O)nc32)cc1	-18.6	0.2	x	2.1	7.8	4.5	x	x
O=C(Nc1ccc2c(c1)OCO2)N[C@@H]1CC[C@H](CCNC(=O)C2CCCC2)O[C@H]1CO	x	x	-0.5	x	x	x	x	x
C[C@@H]1CN([C@@H](C)CO)S(=O)(=O)c2ccc(C3=CCCC3)cc2O[C@H]1CN(C)C(=O)Cc1ccncc1	x	x	0.0	x	x	x	x	x
C/C=C/c1ccc2c(c1)O[C@H](CN(C)Cc1ccncc1)[C@@H](C)CN([C@H](C)CO)S2(=O)=O	x	x	0.0	x	x	x	x	x
Cc1ccc(S(=O)(=O)N(C)C[C@H]2Oc3c(NC(=O)Nc4ccc5c(c4)OCO5)cccc3C(=O)N([C@H](C)CO)C[C@@H]2C)cc1	x	x	0.1	x	x	x	x	x
CO[C@@H]1CN(C)C(=O)c2ccc(NS(=O)(=O)c3cn(C)cn3)cc2OC[C@H](C)N(Cc2cccc(F)c2)C[C@@H]1C	x	x	-0.5	x	x	x	x	x
NC(=S)N/N=C/c1cccc(/C=N/NC(N)=S)c1	-5.8	4.4	-0.1	-0.1	8.7	-2.5	x	x
CSCCC(NS(=O)(=O)c1ccc(Cl)c(Cl)c1)C(=O)O (configuration not stated)	-8.3	2.3	1.4*	2.4	-12.9	-7.0	-0.094	i
CCCC(=O)N1CC2(CN(C(=O)NC(C)C)C2)c2c(n(C)c3cc(OC)ccc23)[C@@H]1CO	x	x	-0.2	x	x	x	x	x
COc1ccccc1CNC(=O)C[C@H]1CC[C@@H]2[C@H](COC[C@H](O)CN2C(=O)Nc2ccc(Cl)cc2)O1	x	x	17.0*	x	x	x	-0.099	i
C[C@@H]1CCCCO[C@@H](CN(C)Cc2ccc(C(F)(F)F)cc2)[C@H](C)CN([C@H](C)CO)C(=O)c2cc(NC(=O)Nc3ccc(F)cc3)ccc2O1	x	x	-0.4	x	x	x	x	x
O=C(/C=C\c1ccco1)Oc1cccc2cccnc12	-6.6	-1.5	-0.3	-0.1	2.5	1.0	x	x
O=C(c1ccccn1)N1C[C@H]2[C@@H](c3ccccc31)[C@@H](CO)N2C(=O)c1ccccn1	x	x	11.2*	x	x	x	-0.005[42 µM]	i
C[C@H](CO)N1C[C@H](C)[C@H](CN(C)S(=O)(=O)c2cn(C)cn2)Oc2ccc(NC(=O)CCN3CCOCC3)cc2C1=O	x	x	-0.2	x	x	x	x	x
CCC(=O)N1C[C@H](O)COC[C@@H]2O[C@H](CC(=O)NCc3cc(F)cc(F)c3)CC[C@H]21	x	x	-0.1	x	x	x	x	x
c1ccc(CSc2nnc(-c3ccco3)n2Cc2ccco2)cc1	-28.6	9.8	x	-0.3	-0.1	-6.0	x	x
CCc1ccc(NC(=O)c2ccc(-n3cncn3)c([N+](=O)[O-])c2)cc1	x	-6.3	2.3*	-2.4	4.2	x	0.104	i
Cc1cc(C)c(OCC(=O)OCC(=O)NCc2cccs2)c(C)c1	x	12.4	0.1	2.2	-0.7	x	x	x
O=C(NCC[C@@H]1CC[C@@H](NS(=O)(=O)c2ccccc2)[C@@H](CO)O1)c1ccc2c(c1)OCO2	x	x	1.4*	x	x	x	-0.103[42 µM]	i
COc1ccc(CN(C)C[C@H]2Oc3c(NS(C)(=O)=O)cccc3C(=O)N([C@@H](C)CO)C[C@H]2C)cc1	x	x	3.1*	x	x	x	0.026	i
Cc1ccc(S(=O)(=O)Nc2ccc3c(c2)C(=O)N([C@H](C)CO)C[C@@H](C)[C@@H](CN(C)C(=O)Nc2ccc4c(c2)OCO4)OCCCC[C@H](C)O3)cc1	x	x	0.1	x	x	x	x	x
O=C(C[C@@H]1C=C[C@H](NC(=O)Nc2cc(F)ccc2F)[C@H](CO)O1)NCc1ccccn1	x	x	0.0	x	x	x	x	x
C[C@H](CO)N1C[C@H](C)[C@H](CN(C)C)Oc2ccc(NC(=O)Nc3cccc4ccccc34)cc2C1=O	x	x	-0.3	x	x	x	x	x
CCC1CCCCN1C(=O)CCNC(=O)Cn1cnc2ccccc2c1=O (configuration not stated)	-12.6	9.3	1.4*	-0.2	0.9	4.9	-0.036	i
Cc1ccc(-c2nc3ccccc3[nH]2)cc1NC(=O)c1ccco1	-12.7	-2.2	x	-0.6	-3.5	-4.8	x	x
SMILES	DNA FID counter	ZTA counter	FGF22 binding-1	NR3A LBD binder	EBNA-1 inh	NS3 helicase inh	FGF22 binding-2	SYPRO no-protein
O=C(Nc1ccc(F)cc1)N[C@H]1CC[C@@H](CCn2cc(-c3ccccc3F)nn2)O[C@H]1CO	x	x	1.4*	x	x	x	-0.079	i
O=C(NCc1ccncc1)c1ccc(NS(=O)(=O)c2ccc(F)cc2)cc1	x	-20.4	0.1	-0.3	x	x	x	x
CC1=C2[C@@H](c3ccccc3)OB(O)C[C@@H]2n2c(=O)n(-c3ccccc3)c(=O)n2C1	x	x	1.3*	x	x	x	-0.177	i
CCn1c(=O)[nH]c(=O)c2c(N)c(C(=O)c3cc(F)ccc3F)sc21	-13.7	8.1	27.5*	-1.3	3.3	0.2	-0.096	i
C[C@@H]1CN([C@H](C)CO)C(=O)c2cccc(NS(=O)(=O)c3ccc(Cl)cc3)c2O[C@H]1CN(C)Cc1ccncc1	x	x	0.0	x	x	x	x	x
COc1cccc(CNC(=O)C[C@H]2CC[C@@H](NC(C)=O)[C@H](CO)O2)c1	x	x	-0.2	x	x	x	x	x
Cc1[nH]c2ccccc2c1/C=N/NC(=O)c1cccc(F)c1	1.2	-13.4	2.0*	-3.2	-4.2	6.5	0.128	i
CCCNC(=O)Nc1ccc2c(c1)C(=O)N(C)C[C@H](OC)[C@H](C)CN(Cc1cncnc1)[C@@H](C)CO2	x	x	0.1	x	x	x	x	x
CN1CCN(C(=O)C[C@H]2C=C[C@H](NC(=O)c3ccc4c(c3)OCO4)[C@H](CO)O2)CC1	x	x	1.5*	x	x	x	0.042[42 µM]	i
CCN(CC)S(=O)(=O)c1ccc(N/N=C(\C)c2ccc(OC)cc2O)nc1	-6.3	-14.4	1.4*	7.0	-0.4	-4.2	0.135	i
O=C(Cn1cc(COc2ccc(Br)cc2[N+](=O)[O-])nn1)c1ccc(O)cc1	x	x	1.7*	3.0	x	x	-0.002	i
C[C@H](CO)N1C[C@H](C)[C@@H](CN(C)S(=O)(=O)c2ccc(F)cc2)Oc2ccc(NC(=O)CCCN(C)C)cc2C1=O	x	x	0.0	x	x	x	x	x
COc1cccc(NC(=O)CN(C)C(=O)c2ccc(NC3CC3)c([N+](=O)[O-])c2)c1	x	-3.2	2.6*	-0.8	x	x	0.124	i
CO[C@H]1CN(C)C(=O)c2ccc(NS(=O)(=O)c3ccc(Cl)cc3)cc2OC[C@H](C)N(C(=O)NC(C)C)C[C@@H]1C	x	x	-0.4	x	x	x	x	x
Cc1nn(-c2ccccc2)c(C)c1/C=N/NC(=O)c1cc(-c2cccs2)[nH]n1	-8.6	-4.3	1.6*	3.8	-2.2	-2.5	-0.167	i
